Experiment [1] concerns the target T1, 5-hydroxytryptamine receptor 3A (Homo sapiens, UniProt P46098).
T1 sequence (P46098 whole entry): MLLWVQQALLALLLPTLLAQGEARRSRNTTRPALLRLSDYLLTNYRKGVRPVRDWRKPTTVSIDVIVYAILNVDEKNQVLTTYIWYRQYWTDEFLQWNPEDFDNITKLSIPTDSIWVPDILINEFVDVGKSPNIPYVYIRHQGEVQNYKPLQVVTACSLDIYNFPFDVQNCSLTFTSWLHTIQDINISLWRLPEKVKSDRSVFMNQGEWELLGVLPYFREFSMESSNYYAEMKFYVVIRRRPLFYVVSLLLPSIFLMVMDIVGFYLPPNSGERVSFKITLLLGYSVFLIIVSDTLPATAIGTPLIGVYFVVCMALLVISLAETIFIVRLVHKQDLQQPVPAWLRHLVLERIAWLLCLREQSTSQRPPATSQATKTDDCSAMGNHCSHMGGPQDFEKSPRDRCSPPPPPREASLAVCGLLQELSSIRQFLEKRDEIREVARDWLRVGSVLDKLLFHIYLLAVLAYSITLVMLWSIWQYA
The experiment is described as follows: Displacement of [3H]-GR65630 from human recombinant 5-HT3 receptor expressed in HEKT cells after 90 mins by microbeta scintillation counting method. The format is cell-based. Put shortly: (§1)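 Radioligand binding run by the NIMH Psychoactive Drug Screening Program. […] Otherwise Ki comes from sigmoidal curve fits of triplicate measurements in a single experiment, or is averaged over repeated experiments each run in triplicate.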
In general terms: In a radioligand displacement assay an active substance lowers the binding of a labelled ligand.

Experiment [2] addresses 5-hydroxytryptamine receptor 7 (Homo sapiens, UniProt P34969). The experiment is described as follows: Displacement of [3H]-LSD from human recombinant 5-HT7 receptor expressed in stable HEK cells after 90 mins by microbeta scintillation counting method. The format is cell-based. The essentials: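 Run by NIMH Psychoactive Drug Screening Program. Otherwise, competition binding curves are generated and pKi is taken from a sigmoidal curve fit. Data are either triplicate measurements within one experiment, with the error from the fit, or the mean of repeated experiments, each run in triplicate.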

Experiment [3] deals with Beta-3 adrenergic receptor (Homo sapiens, UniProt P13945). The experiment is described as follows: Displacement of [3H]-CGP12177 from human recombinant adrenergic Beta3 receptor expressed in Flp-In HEK cells after 90 mins by microbeta scintillation counting method. The format is cell-based. The essentials: as §1
The target of the next experiment is D(3) dopamine receptor (Homo sapiens, UniProt P35462). The experiment is described as follows: Displacement of [3H]-N-methylspiperone from human recombinant dopamine D3 receptor expressed in HEKT cells after 90 mins by microbeta scintillation counting method. Type of experiment: cell-based. Put shortly:
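Radioligand binding run by the NIMH Psychoactive Drug Screening Program. Otherwise Ki comes from sigmoidal curve fits of triplicate measurements in a single experiment, or is averaged over repeated experiments each run in triplicate.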

In a further experiment the target is T2, D(4) dopamine receptor (Homo sapiens, UniProt P21917).
T2 sequence (P21917 whole entry): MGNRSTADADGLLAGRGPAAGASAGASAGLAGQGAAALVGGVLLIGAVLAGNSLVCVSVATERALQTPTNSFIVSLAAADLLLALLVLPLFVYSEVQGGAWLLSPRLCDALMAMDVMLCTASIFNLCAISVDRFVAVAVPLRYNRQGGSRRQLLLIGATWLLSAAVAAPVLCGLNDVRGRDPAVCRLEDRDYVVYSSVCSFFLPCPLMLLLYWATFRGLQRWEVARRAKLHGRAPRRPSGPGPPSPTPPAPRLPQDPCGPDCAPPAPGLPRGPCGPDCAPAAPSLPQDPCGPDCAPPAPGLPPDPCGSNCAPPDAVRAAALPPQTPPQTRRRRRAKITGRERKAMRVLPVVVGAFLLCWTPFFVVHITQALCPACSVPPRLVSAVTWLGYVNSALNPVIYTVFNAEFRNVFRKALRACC
The experiment is described as follows: Displacement of [3H]-methylspiperone from human recombinant dopamine D4 receptor expressed in Stable HEK cells after 90 mins by microbeta scintillation counting method. Type of experiment: cell-based. Put shortly:
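Radioligand binding was run by the NIMH Psychoactive Drug Screening Program. Compounds were first screened at 10 μM. Those giving ≥50% binding were taken to full competition curves. Ki is reported as pKi from a sigmoidal curve fit of triplicate measurements in a single experiment; the error is the curve-fit error.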

A further experiment has as its target Histamine H2 receptor (Homo sapiens, UniProt P25021). The experiment is described as follows: Displacement of [125I]-Iodoaminopotentidine from human recombinant histamine H2 receptor expressed in stable HEK cells after 90 mins by microbeta scintillation counting method. Type of experiment: cell-based. The essentials:
as §1

The target in experiment [4] is 5-hydroxytryptamine receptor 1B (Homo sapiens, UniProt P28222). The experiment is described as follows: Displacement of [3H]5-CT from human recombinant 5-HT1B receptor expressed in stable HEK cells at 10 uM after 90 mins by microbeta scintillation counting method relative to control. The format is cell-based.
Experiment [5] has as its target T3, Alpha-1D adrenergic receptor (Homo sapiens) (UniProt P25100).
T3 sequence (whole entry): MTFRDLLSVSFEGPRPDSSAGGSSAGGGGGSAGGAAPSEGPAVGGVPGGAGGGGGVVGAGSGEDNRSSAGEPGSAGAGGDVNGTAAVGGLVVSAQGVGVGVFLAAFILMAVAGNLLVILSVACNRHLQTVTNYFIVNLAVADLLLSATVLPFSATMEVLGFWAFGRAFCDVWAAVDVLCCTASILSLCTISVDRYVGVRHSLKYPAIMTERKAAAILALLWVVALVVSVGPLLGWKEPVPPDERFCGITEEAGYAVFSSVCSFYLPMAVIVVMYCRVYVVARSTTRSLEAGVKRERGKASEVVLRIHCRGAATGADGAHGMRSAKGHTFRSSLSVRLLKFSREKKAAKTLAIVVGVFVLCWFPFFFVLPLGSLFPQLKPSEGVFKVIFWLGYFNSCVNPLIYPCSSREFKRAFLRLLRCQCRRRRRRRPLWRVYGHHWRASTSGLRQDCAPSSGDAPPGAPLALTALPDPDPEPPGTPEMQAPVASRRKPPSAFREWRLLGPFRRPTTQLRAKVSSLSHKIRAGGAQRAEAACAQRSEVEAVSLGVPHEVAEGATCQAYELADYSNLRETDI
The experiment is described as follows: Displacement of [3H]-Prazosin from human recombinant adrenergic Alpha1D receptor expressed in cells at 10 uM after 90 mins by microbeta scintillation counting method relative to control. The format is cell-based.

Experiment [6] addresses T4, D(4) dopamine receptor (Homo sapiens) (UniProt P21917).
T4 sequence (whole entry): T2 sequence (P21917 whole entry)
The experiment is described as follows: Displacement of [3H]-methylspiperone from human recombinant dopamine D4 receptor expressed in Stable HEK cells at 10 uM after 90 mins by microbeta scintillation counting method relative to control. The format is cell-based.

Experiment [7] concerns the target GABA-A receptor; anion channel (Rattus norvegicus) (UniProt O09028+P15431+P18506+P18508+P19969+P20236+P23574+P23576+P28471+P28473+P30191+P62813+P63079+P63138+Q91ZM7+Q9ES14). The experiment is described as follows: Displacement of [3H]-Muscimol from GABAA receptor in rat brain at 10 uM incubated for 90 mins by microbeta scintillation counting method relative to control. Type of experiment: tissue-based. Put shortly:
as §1

Experiment [8] addresses Muscarinic acetylcholine receptor M3 (Homo sapiens, UniProt P20309). The experiment is described as follows: Displacement of [3H]-QNB/[3H]-NMS from human recombinant Muscarinic acetylcholine M3 receptor expressed in stable CHO cells at 10 uM after 90 mins by microbeta scintillation counting method relative to control. The format is cell-based.

Structures are written as SMILES.

We go through five molecules from ChEMBL document CHEMBL4304834, “3-Amino-chromanes and Tetrahydroquinolines as Selective 5-HT2B, 5-HT7, or σ1 Receptor Ligands” (ACS Med Chem Lett, 2019).

Sequence of Beta-3 adrenergic receptor (P13945 whole entry): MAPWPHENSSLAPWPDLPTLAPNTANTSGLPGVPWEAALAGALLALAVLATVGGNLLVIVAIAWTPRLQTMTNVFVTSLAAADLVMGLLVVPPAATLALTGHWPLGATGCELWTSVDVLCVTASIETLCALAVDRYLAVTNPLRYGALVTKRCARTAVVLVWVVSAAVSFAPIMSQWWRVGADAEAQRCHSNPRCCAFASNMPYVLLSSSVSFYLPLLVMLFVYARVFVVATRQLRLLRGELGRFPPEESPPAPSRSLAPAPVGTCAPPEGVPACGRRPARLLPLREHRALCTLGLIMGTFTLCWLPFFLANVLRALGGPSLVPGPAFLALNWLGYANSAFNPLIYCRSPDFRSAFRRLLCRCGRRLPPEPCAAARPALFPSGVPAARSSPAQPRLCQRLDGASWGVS
Sequence of Histamine H2 receptor (P25021 whole entry): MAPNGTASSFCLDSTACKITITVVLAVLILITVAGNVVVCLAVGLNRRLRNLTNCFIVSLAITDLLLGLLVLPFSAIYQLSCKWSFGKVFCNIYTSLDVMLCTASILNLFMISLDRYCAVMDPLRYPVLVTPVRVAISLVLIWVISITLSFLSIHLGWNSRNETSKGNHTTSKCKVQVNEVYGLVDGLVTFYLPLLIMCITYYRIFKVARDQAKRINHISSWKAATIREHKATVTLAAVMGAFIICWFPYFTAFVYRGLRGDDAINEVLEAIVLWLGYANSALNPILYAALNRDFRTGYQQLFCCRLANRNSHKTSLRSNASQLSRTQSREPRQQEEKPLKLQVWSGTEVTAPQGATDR
Sequence of 5-hydroxytryptamine receptor 1B (P28222 whole entry): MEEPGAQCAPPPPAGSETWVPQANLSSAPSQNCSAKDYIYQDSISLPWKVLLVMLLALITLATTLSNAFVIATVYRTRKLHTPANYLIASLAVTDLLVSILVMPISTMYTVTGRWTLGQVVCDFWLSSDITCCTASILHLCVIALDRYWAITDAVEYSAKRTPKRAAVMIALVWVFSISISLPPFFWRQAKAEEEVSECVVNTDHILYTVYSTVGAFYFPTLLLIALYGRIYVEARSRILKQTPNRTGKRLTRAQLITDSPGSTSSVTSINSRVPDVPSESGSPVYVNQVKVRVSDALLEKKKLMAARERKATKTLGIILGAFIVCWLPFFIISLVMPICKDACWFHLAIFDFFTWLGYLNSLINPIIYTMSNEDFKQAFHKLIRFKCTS
Sequence of Muscarinic acetylcholine receptor M3 (P20309 whole entry, looked up): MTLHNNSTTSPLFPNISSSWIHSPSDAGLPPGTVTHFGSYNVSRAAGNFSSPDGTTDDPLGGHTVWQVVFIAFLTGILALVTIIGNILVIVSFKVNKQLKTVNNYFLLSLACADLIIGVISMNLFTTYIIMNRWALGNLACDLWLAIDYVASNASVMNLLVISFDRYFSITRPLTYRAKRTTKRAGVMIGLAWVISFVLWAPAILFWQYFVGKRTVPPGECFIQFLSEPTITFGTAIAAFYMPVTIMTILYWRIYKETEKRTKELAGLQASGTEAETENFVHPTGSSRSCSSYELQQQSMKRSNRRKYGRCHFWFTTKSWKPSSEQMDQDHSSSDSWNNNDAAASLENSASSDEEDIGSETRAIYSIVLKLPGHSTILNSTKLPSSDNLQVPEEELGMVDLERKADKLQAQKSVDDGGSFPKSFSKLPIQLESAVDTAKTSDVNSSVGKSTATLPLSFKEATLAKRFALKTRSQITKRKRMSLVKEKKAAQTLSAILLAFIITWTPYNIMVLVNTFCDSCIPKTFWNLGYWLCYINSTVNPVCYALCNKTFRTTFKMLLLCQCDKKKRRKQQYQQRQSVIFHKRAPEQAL
Sequence of D(3) dopamine receptor (P35462 whole entry): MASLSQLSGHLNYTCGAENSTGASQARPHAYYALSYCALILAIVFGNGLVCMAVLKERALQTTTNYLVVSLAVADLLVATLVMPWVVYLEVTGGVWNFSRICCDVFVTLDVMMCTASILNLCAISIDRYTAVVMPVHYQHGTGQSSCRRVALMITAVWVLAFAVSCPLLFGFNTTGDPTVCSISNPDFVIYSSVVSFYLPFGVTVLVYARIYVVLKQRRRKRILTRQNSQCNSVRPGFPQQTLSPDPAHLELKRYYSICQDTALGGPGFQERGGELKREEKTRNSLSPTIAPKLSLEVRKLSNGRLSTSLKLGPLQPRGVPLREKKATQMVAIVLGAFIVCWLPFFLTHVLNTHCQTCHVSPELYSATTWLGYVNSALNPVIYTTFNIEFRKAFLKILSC
Sequence of 5-hydroxytryptamine receptor 7 (P34969 whole entry): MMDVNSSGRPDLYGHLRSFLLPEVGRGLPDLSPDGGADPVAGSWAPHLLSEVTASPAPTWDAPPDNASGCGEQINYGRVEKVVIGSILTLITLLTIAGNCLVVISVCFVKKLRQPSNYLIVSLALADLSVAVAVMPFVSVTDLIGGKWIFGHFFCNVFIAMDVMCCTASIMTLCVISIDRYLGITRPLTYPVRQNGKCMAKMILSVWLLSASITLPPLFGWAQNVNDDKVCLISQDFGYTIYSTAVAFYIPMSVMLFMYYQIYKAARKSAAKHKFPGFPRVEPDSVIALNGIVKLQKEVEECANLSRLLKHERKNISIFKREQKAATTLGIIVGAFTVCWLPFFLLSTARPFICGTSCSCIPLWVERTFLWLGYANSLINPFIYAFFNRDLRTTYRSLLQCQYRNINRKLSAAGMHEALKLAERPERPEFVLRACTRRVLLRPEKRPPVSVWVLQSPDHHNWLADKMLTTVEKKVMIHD

Turning to `CC[C@H]1c2cc(OC)ccc2CC[C@@]1(C)N` (racemic), the Ki (in experiment [1]; in [2] (read-out: pKi (converted)); in [3]; at D(3) dopamine receptor; at D(4) dopamine receptor; on Histamine H2 receptor) was over 10 µM each time. Further, the inhibition in [4], in [5], in [6], in [7] and in [8] was under 50% throughout.
Regarding `C[C@@]12CN(c3ccccc3)c3ccccc3[C@@H]1CCN2` (racemic), the Ki in experiment [1] is over 10 µM; in experiment [2] (read-out: Ki), 0.0063 µM; in experiment [3], over 10 µM; at D(4) dopamine receptor it was over 10 µM; at Histamine H2 receptor it was 2 µM.
With `CC[C@H]1c2cc(C)ccc2OC[C@@]1(C)N` (racemic), the Ki (in experiment [1]; in experiment [2] (read-out: pKi (converted)); in experiment [3]; at D(3) dopamine receptor; at D(4) dopamine receptor; at Histamine H2 receptor) was over 10 µM each time. Also, the inhibition in [4], in experiment [5], in [6], in experiment [7] and in [8] was under 50% throughout.
As for `CC[C@H]1c2ccccc2N(c2ccccc2)C[C@@]1(C)N` (racemic), the Ki in experiment [1] is over 10 µM; in experiment [2] (read-out: pKi (converted)), 1 µM; in experiment [3] it was 1 µM; at D(4) dopamine receptor, 2 µM; on Histamine H2 receptor it was over 10 µM.
Turning to `COc1cc(OC)c2c(c1)OC[C@@]1(C)NCC[C@@H]21` (racemic), the Ki in experiment [1] was over 10 µM; in [2] (read-out: pKi (converted)), 1.26 µM; in [3] it was over 10 µM; at D(3) dopamine receptor, over 10 µM; at D(4) dopamine receptor, over 10 µM; on Histamine H2 receptor it was over 10 µM. Moreover, the inhibition in experiment [4], in experiment [5], in [6], in [7] and in [8] was under 50% throughout.

In general, inhibition refers to the change of the read-out against control, counted positive when it falls.
